In the library only some 2.8% were active in any assay of this set; here they are far more common.
SR-BI DiI inh: blocks mouse SR-BI lipid uptake from DiI-HDL. 0.96% of 320,000 active. AID 488896. ldlA[mSR-BI] CHO cells, DiI-HDL uptake fluorescence, 3 h. Q61009. inhibition, % at 12.5 µM;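 active = mean replicate inhibition of at least 70% and a set share of replicates each scoring 70 or more; inconclusive = meets just one of the two criteria; inactive = fails both criteria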;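 also: 0% = median of neutral control wells and 100% = median of positive control wells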
CAL PDZ FP-1: CAL PDZ (human) peptide binding inhibition | purified CAL PDZ, TMR-peptide fluorescence polarization, 1 h | inhibition, % at 24.9 µM | 0.92% of 300,000 active;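 active = mean inhibition of at least 30% with at least half of replicates also reaching 30%; inconclusive = no clear call, values can overlap the other calls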;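 also: 0% = DMSO neutral control and 100% = excess unlabeled competitor peptide PRC23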
dFosB act-1: mouse delta FosB homodimer activation | P13346 | purified delta FosB, TAMRA-CDK5 oligo fluorescence polarization; percent of positive-control signal above neutral wells | activation, % at 25 µM | 0.99% of 340,000 active | AID 493131;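 active = mean activation above about 17%, with every replicate also reaching it, limit read from the data, passing the limit was not always enough; inconclusive = only one of the two conditions met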
Target sequence (P13346 whole entry, looked up): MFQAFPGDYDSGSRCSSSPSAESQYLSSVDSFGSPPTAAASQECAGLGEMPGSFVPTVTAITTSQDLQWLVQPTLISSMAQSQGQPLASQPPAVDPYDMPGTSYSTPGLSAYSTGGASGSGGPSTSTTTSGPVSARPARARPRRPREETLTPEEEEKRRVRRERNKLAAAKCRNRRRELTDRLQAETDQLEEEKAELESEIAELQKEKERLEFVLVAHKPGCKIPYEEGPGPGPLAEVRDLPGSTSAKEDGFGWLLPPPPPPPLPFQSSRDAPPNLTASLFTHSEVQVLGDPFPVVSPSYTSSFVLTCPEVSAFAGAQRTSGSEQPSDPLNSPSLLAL
SR-BI DiI-HDL act: activators of SR-BI mediated HDL lipid uptake; 0.096% of 320,000 active; activation, % at 12.5 µM; CHO ldlA[mSR-BI] cells, DiI-HDL uptake fluorescence, 3 h; 100 = double the neutral-control signal;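 active = mean replicate activation of at least 60% and every replicate at or above 60%; inconclusive = mean or all-replicate condition met, but not both; inactive = mean below 60% and not all replicates reaching 60%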;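 also: 0% = median plate neutral-control signal and 100% = twice that signal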
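system = CHO ldlA[mSR-BI] cells, LDL receptor-null, SR-BI overexpressing | medium = Ham's F12 with 0.5% BSA, HEPES 25 mM, pH 7.4 | probe or stimulus = DiI-HDL 10 µg/mL | compound dosing = single-point compound dose | incubation = compound exposure 3 h, 37 °C | technique = DiI fluorescence, bottom read | read-out = cell-associated DiI fluorescence as measure of HDL uptake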
CAL PDZ FP-2: human CAL PDZ-peptide interaction inhibition; Q9HD26; purified CAL PDZ, TMR-peptide fluorescence polarization, 1 h; inhibition, % at 20 µM; 0.02% of 330,000 active; AID 504414;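 active = highest replicate inhibition of at least 40%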;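 also: plate controls were DMSO neutral control wells for no effect and unlabeled competitor peptide control wells for full effect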
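Material: tagged CAL PDZ domain; buffer or medium: 25 mM sodium phosphate pH 7.4, 150 mM NaCl, TCEP, IgG, Thesit; compound dosing: single point, 20 µM; schedule: 1 h incubation at room temperature before polarization reading; measured by: FP readout, S and P plane fluorescence; read-out basis: percent inhibition from loss of millipolarization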
dFosB act-2: delta FosB (mouse) homodimer activation; shares compounds with dFosB act-1; purified delta FosB, TAMRA-CDK5 oligo fluorescence polarization; normalised: neutral wells 0, positive control 100; activation, % at 24.9 µM; 2,400 tested, under 10 active;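 active = highest replicate activation at or above 34% and every replicate reaching that threshold; inconclusive = meets only one of the two criteria; inactive = meets neither criterion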;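 also: higher polarization means more probe DNA bound by delta FosB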
* marks the source's active call; other numbers are inactive results; ? = inconclusive; . = no result given.

SMILES	SR-BI DiI inh	CAL PDZ FP-1	dFosB act-1	SR-BI DiI-HDL act	CAL PDZ FP-2	dFosB act-2
COc1ccc(C(=O)Nc2ccc3c(c2)C(=O)NC3=O)cc1	-1	.	49*	1	-1	3
O=C1NC(=O)N2CCSC2(Cc2ccccc2)N1 (stereo not drawn)	-5	0	-6	5	-1	.
CN(C(=O)COC(=O)CCC(=O)c1ccccc1)c1c(N)n(Cc2ccccc2)c(=O)[nH]c1=O	19	-3	-8	-19	-2	.
CCOC(=O)C1=CC[C@H]2c3c(c4ccccc4n3C)C[C@H]1N2C	-5	-3	-12	5	0	.
Cc1cccc(C)c1NC(=O)COC(=O)c1cc(=O)[nH]c2ccccc12	-18	-1	42*	18	0	3
O=C(COc1ccccc1)Nc1ccc(NC(=O)c2ccco2)cc1	-4	.	1	4	-6	.
O=C(OCC(=O)N1CCc2ccccc21)c1n[nH]c(=O)c2ccccc12	-1	-2	38*	1	1	-1
O=C(CCCn1c(=S)[nH]c2cc3c(cc2c1=O)OCO3)NCc1cccc(Cl)c1	18	-7	9	-18	0	.
COc1ccc(CNCC(O)(c2ccc(Cl)cc2)c2ccc(Cl)cc2)cc1	6	-10	21*	-6	0	0
O=C(CCC(=O)Nc1ccccc1)NNC(=O)C(c1ccccc1)c1ccccc1	14	-2	42*	-14	0	1
NC(=O)C1CCN(C(=O)c2ccc3c(=O)n(Cc4ccco4)c(SCC(=O)c4ccccc4)nc3c2)CC1	-10	-3	36*	10	-4	2
CCN1CCN(CC(=O)N2N=C(c3ccc(OC)cc3)CC2c2ccc(OC)cc2)C(=O)C1=O (stereo not drawn)	-7	-3	-2	7	-2	.
C[C@H](CO)N1C[C@H](C)[C@H](CN(C)Cc2ccccc2)Oc2c(NC(=O)Nc3ccc(F)cc3)cccc2C1=O	-7	-1	-8	7	0	.
COc1cc(NC(=O)COC(=O)c2n[nH]c3ccccc23)c(C)cc1[N+](=O)[O-]	42	.	32*	-42	0	-1
CN(Cc1ccc(Cl)cc1Cl)C(=O)CCNC(=O)c1ccco1	-23	.	-6	23	1	.
CCOc1ccc(NC(=O)CNC(=O)c2nn(-c3ccc(OC)c(OC)c3)c(=O)c3ccccc23)cc1	-34	3	76*	34	-3	1
COc1ccc(NC(=O)CN(c2ccc(OC)cc2)S(=O)(=O)c2ccc(OC)c(OC)c2)cc1	0	-1	52*	0	1	6
COc1cc(-c2cc(C(=O)Nc3cc(S(=O)(=O)N4CCOCC4)ccc3O)c3ccccc3n2)cc(OC)c1OC	67	-3	3	-67	-1	.
O=C(CN1CCN(CCN2C(=O)c3cccc4cccc(c34)C2=O)CC1)c1ccc(F)cc1	3	-2	33*	-3	-3	2
COc1ccc(OC)c(N(CC(=O)NC2CCCCCC2)S(=O)(=O)c2ccc(C)cc2)c1	-3	-2	-8	3	-2	.
Cc1ccc(S(=O)(=O)N2CCCCC2)cc1NC(=O)c1c(-c2ccccc2)noc1C	-1	-1	18*	1	0	5
CCN(C(=O)COC(=O)c1nccnc1N)c1cccc2ccccc12	-3	-3	0	3	-1	.
Cc1ccccc1C(=O)Nc1nnc(CC(=O)N/N=C/c2ccncc2)s1	13	-6	38*	-13	-1	0
Cc1ccc(CSc2nnc(NC(=O)Cn3cnc4ccccc4c3=O)s2)cc1	-11	-5	31*	11	0	-4
Cc1cccn2c(=O)c3cc(C(=O)NCc4ccco4)c(=N)n(CCc4ccccc4)c3nc12	.	-3	20*	.	2	-2
SMILES	SR-BI DiI inh	CAL PDZ FP-1	dFosB act-1	SR-BI DiI-HDL act	CAL PDZ FP-2	dFosB act-2
CCN1/C(=C/c2cccc[n+]2C)Sc2ccc(OC)cc21	7	-1	-11	-7	1	.
CCCNC(=O)c1ccc(COc2ccc(CCC)cc2OC)o1	23	2	-3	-23	-2	.
Cc1cccc(C(=O)NCC(=O)N2CCCCCCC2)c1	-4	2	-5	4	0	.
CCOC(=O)c1csc(NC(=O)CN2CCCCC2)n1	4	-5	2	-4	0	.
CN1C(=O)/C(=C/c2ccc(OCc3ccccc3F)cc2)NC1=S	21	7	-13	-21	1	.
O=C(COC(=O)c1cccnc1Nc1cccc(C(F)(F)F)c1)NCc1ccc2c(c1)OCO2	-9	-8	19*	9	-3	3
CC(C)CC(=O)Nc1ccccc1-c1nnn(CC(=O)N2CCc3ccccc3C2)n1	41	-7	-5	-41	0	.
O=C(N/N=C/c1c(O)ccc2ccccc12)c1cccnc1	51	-7	11	-51	-3	.
COc1ccc(C(=O)COC(=O)c2ccc(NC(C)=O)cc2)cc1[N+](=O)[O-]	34	-4	-5	-34	-1	.
N#Cc1ccc(-c2ccc(F)cc2)nc1SCC(=O)Nc1sc2c(c1C#N)CCC2	78*	-2	37*	-78	-2	1
Cc1ccc(C)c2c1[nH]c1ccc([N+](=O)[O-])cc12	21	-1	21*	-21	-1	0
O=C(CSc1nc(C2CC2)nc2ccccc12)Nc1ccccc1	8	-11	36*	-8	-1	-2
CCC(C)(C(=O)NC1CCCCC1)N(C(=O)c1ccccn1)c1ccccc1 (stereo not drawn)	-7	.	-9	7	1	.
COc1cccc(Nc2nc(-c3ccc(O)cc3)cs2)c1	58	1	1	-58	.	.
O=c1nc(Nc2ccc(OCc3ccccc3)cc2)sc2ncccc12	5	-1	20*	-5	-2	-1
COc1ccc(-c2cc(C(=O)Nc3ccccc3N3CCOCC3)c3ccccc3n2)cc1OC	55	-5	27*	-55	0	-1
Cc1cc(C(=O)CCC(=O)NCC(=O)Nc2c(C)cccc2C)c(C)s1	19	-4	-10	-19	-2	.
CCN1CCN(c2ccc(S(=O)(=O)N3CCCCC3)cc2NC(=O)c2cccc(F)c2)CC1	-16	0	-3	16	-3	.
COc1ccccc1C(=O)Nc1ccc(-c2nnn(CC(=O)NCc3ccco3)n2)cc1	24	-5	42*	-24	-1	7

Screening results deposited in PubChem BioAssay by Broad Institute.
